Measured values as given in ChEMBL document CHEMBL1156778, “Synthesis and structure-activity studies of biphenyl analogues of the tuberculosis drug (6S)-2-nitro-6-{[4-(trifluoromethoxy)benzyl]oxy}-6,7-dihydro-5H-imidazo[2,1-b][1,3]oxazine (PA-824)” (J Med Chem, 2010).
≈ marks a conversion by molar mass, not a printed value.

Columns and labels:
[1] = system: Mycobacterium tuberculosis; experiment: Antitubercular activity against Mycobacterium tuberculosis H37Rv in aerobic condition after 7 days by microplate alamar blue assay; format: functional; details: 168 h
Outline: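 M. tuberculosis H37Rv, replicating culture; 8-day microplate assay with Alamar blue added on day 7 to read growth. […] Mean of at least two independent determinations ± SD.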

[2] = system: Mycobacterium tuberculosis; experiment: Antitubercular activity against Mycobacterium tuberculosis H37Rv in anaerobic condition after 7 days by low oxygen recovery assay; format: functional; details: 168 h
Vero = experiment: Cytotoxicity against african green monkey Vero cells after 72 hrs by MTS assay; format: cell-based; details: Chlorocebus sabaeus
Outline: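 VERO cells (CCL-81), 72 h exposure, tetrazolium dye read-out.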

[3] = Metabolic stability in pooled human liver microsomes assessed as compound remaining after 1 hr by LC-MS-MS; format: ADME, Microsome; details: read-out: Stability
Outline: (§1)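 Test compound at 1 μM with pooled CD-1 mouse or human liver microsomes (0.5 mg/mL protein) and NADPH-regenerating system (3.3 mM MgCl2, 3.3 mM G6P, 0.4 U/mL G6PD, 1.3 mM NADP+) in 75 mM phosphate, pH 7.4, 0.5% DMSO, 37 °C. Stopped at 0 and 60 min with MeCN containing metoprolol internal standard. LC-MS/MS (ESI, SRM), duplicates. % remaining = 100 × mean peak-area ratio at 60 min / at 0 min.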

[4] = Metabolic stability in pooled CD1 mouse liver microsomes assessed as compound remaining after 1 hr by LC-MS-MS; format: ADME, Microsome; details: read-out: Stability; outline: as §1
[5] = system: Mycobacterium tuberculosis; experiment: Antitubercular activity against Mycobacterium tuberculosis H37Rv infected in BALB/c mouse assessed as ratio of lung CFU for compound to lung CFU for PA-824 at 100 mg/kg, po daily for 5 days a week for 3 weeks; format: functional
[6] = system: Mycobacterium tuberculosis; experiment: Antitubercular activity against Mycobacterium tuberculosis H37Rv infected in BALB/c mouse measured per mouse at 100 mg/kg, po daily for 5 days a week for 3 weeks; format: functional

Compound	MIC [1] [µM]	MIC [2] [µM]	IC50 (Vero) [µM]	remaining at 1 h [3] [%]	remaining at 1 h [4] [%]	fold change (FC) [5]	CFU [6]
O=[N+]([O-])c1cn2c(n1)OC[C@@H](OCc1ccc(-c3ccc(OC(F)F)cc3)cc1)C2	0.05 (≈ 0.0209 µg/mL)	0.77 (≈ 0.321 µg/mL)	> 125	94	77	8.5	1100
CCOc1ccccc1-c1ccc(CO[C@@H]2COc3nc([N+](=O)[O-])cn3C2)cc1	0.03 (≈ 0.0119 µg/mL)	0.82 (≈ 0.324 µg/mL)	> 125	50	0.2	0.15	540000
O=[N+]([O-])c1cn2c(n1)OC[C@@H](OCc1ccc(-c3ccc(OC(F)(F)F)cc3F)cc1)C2	0.045 (≈ 0.0204 µg/mL)	0.72 (≈ 0.326 µg/mL)	> 125	88	89	46	39
O=[N+]([O-])c1cn2c(n1)OC[C@@H](OCc1ccccc1-c1cccc(F)c1)C2	0.62 (≈ 0.229 µg/mL)	3 (≈ 1.11 µg/mL)	> 125				
O=[N+]([O-])c1cn2c(n1)OC[C@@H](OCc1ccc(-c3ccccc3)cc1)C2	0.045 (≈ 0.0158 µg/mL)	3.9 (≈ 1.37 µg/mL)	> 125				
NC(=O)c1ccc(-c2ccc(CO[C@@H]3COc4nc([N+](=O)[O-])cn4C3)cc2)cc1	2.1 (≈ 0.828 µg/mL)	15 (≈ 5.92 µg/mL)	> 125				
CC(C)(C)c1ccc(-c2ccc(CO[C@@H]3COc4nc([N+](=O)[O-])cn4C3)cc2)cc1	0.095 (≈ 0.0387 µg/mL)	> 32	> 125				
COc1ccc(-c2cccc(CO[C@@H]3COc4nc([N+](=O)[O-])cn4C3)c2)cc1F	0.19 (≈ 0.0759 µg/mL)	2.2 (≈ 0.879 µg/mL)	> 125				
Cc1cccc(C)c1-c1ccc(CO[C@@H]2COc3nc([N+](=O)[O-])cn3C2)cc1	0.39 (≈ 0.148 µg/mL)	0.93 (≈ 0.353 µg/mL)	> 125				
O=[N+]([O-])c1cn2c(n1)OC[C@@H](OCc1cccc(-c3ccc(C(F)(F)F)cc3)c1)C2	0.12 (≈ 0.0503 µg/mL)	2.9 (≈ 1.22 µg/mL)	> 125				
O=Cc1cccc(-c2ccc(CO[C@@H]3COc4nc([N+](=O)[O-])cn4C3)cc2)c1	0.14 (≈ 0.0531 µg/mL)	0.57 (≈ 0.216 µg/mL)	> 125				
O=[N+]([O-])c1cn2c(n1)OC[C@@H](OCc1cccc(-c3ccc(OCCCO)cc3)c1)C2	0.36 (≈ 0.153 µg/mL)	1.5 (≈ 0.638 µg/mL)	> 125				
O=[N+]([O-])c1cn2c(n1)OC[C@@H](OCc1ccccc1-c1ccc(F)cc1)C2	1.2 (≈ 0.443 µg/mL)	3.4 (≈ 1.26 µg/mL)	> 125				
O=[N+]([O-])c1cn2c(n1)OC[C@@H](OCc1ccc(-c3cccc(O)c3)cc1)C2	0.14 (≈ 0.0514 µg/mL)	3.1 (≈ 1.14 µg/mL)	> 125				
CSc1cccc(-c2ccc(CO[C@@H]3COc4nc([N+](=O)[O-])cn4C3)cc2)c1	0.077 (≈ 0.0306 µg/mL)	0.95 (≈ 0.378 µg/mL)	> 125				
CC(C)(C)OCc1ccc(-c2ccc(CO[C@@H]3COc4nc([N+](=O)[O-])cn4C3)cc2)cc1	0.077 (≈ 0.0337 µg/mL)	3.1 (≈ 1.36 µg/mL)	> 125				
COc1cc(-c2ccc(CO[C@@H]3COc4nc([N+](=O)[O-])cn4C3)cc2)ccc1F	0.045 (≈ 0.018 µg/mL)	1.5 (≈ 0.599 µg/mL)	> 125				
COc1c(F)cc(-c2ccc(CO[C@@H]3COc4nc([N+](=O)[O-])cn4C3)cc2)cc1F	0.045 (≈ 0.0188 µg/mL)	1.3 (≈ 0.543 µg/mL)	> 125				
O=[N+]([O-])c1cn2c(n1)OC[C@@H](OCc1cccc(-c3cccc(OC(F)(F)F)c3)c1)C2	0.4 (≈ 0.174 µg/mL)	3.5 (≈ 1.52 µg/mL)	> 125				
O=[N+]([O-])c1cn2c(n1)OC[C@@H](OCc1cccc(-c3ccccc3OC(F)(F)F)c1)C2	0.46 (≈ 0.2 µg/mL)	3.3 (≈ 1.44 µg/mL)	> 125				
O=[N+]([O-])c1cn2c(n1)OC[C@@H](OCc1ccc(-c3cccc(-c4ccccc4)c3)cc1)C2	0.31 (≈ 0.133 µg/mL)	0.88 (≈ 0.376 µg/mL)	> 125				
O=[N+]([O-])c1cn2c(n1)OC[C@@H](OCc1cccc(-c3ccc(OCCCN4CCOCC4)cc3)c1)C2	0.69 (≈ 0.341 µg/mL)	11 (≈ 5.44 µg/mL)	> 125				
O=[N+]([O-])c1cn2c(n1)OC[C@@H](OCc1cccc(-c3cccc(O)c3)c1)C2	0.3 (≈ 0.11 µg/mL)	3.7 (≈ 1.36 µg/mL)	> 125				
O=[N+]([O-])c1cn2c(n1)OC[C@@H](OCc1ccc(OC(F)(F)F)cc1)C2 [PRETOMANID]	0.5 (≈ 0.18 µg/mL)	2.6 (≈ 0.934 µg/mL)	> 125	82		1	
O=[N+]([O-])c1cn2c(n1)OC[C@@H](OCc1ccccc1-c1ccc(OC(F)(F)F)cc1)C2	2.3 (≈ 1 µg/mL)	4.3 (≈ 1.87 µg/mL)	> 125				
O=[N+]([O-])c1cn2c(n1)OC[C@@H](OCc1ccc(-c3ccc(OC(F)(F)F)cc3)cc1)C2	0.035 (≈ 0.0152 µg/mL)	1.3 (≈ 0.566 µg/mL)	> 125			>205	<2

Compound	MIC [1] [µM]	MIC [2] [µM]	IC50 (Vero) [µM]	remaining at 1 h [3] [%]	remaining at 1 h [4] [%]	fold change (FC) [5]	CFU [6]
O=[N+]([O-])c1cn2c(n1)OC[C@@H](OCc1cccc(-c3cccc(F)c3)c1)C2	0.18 (≈ 0.0665 µg/mL)	2.7 (≈ 0.997 µg/mL)	> 125				
O=[N+]([O-])c1cn2c(n1)OC[C@@H](OCc1ccc(-c3ccccc3Cl)cc1)C2	0.15 (≈ 0.0579 µg/mL)	1.5 (≈ 0.579 µg/mL)	> 125				
CC(C)c1ccc(-c2ccc(CO[C@@H]3COc4nc([N+](=O)[O-])cn4C3)cc2)cc1	0.1 (≈ 0.0393 µg/mL)	> 32	> 125				
COc1cccc(OC)c1-c1ccc(CO[C@@H]2COc3nc([N+](=O)[O-])cn3C2)cc1	0.31 (≈ 0.128 µg/mL)	1 (≈ 0.411 µg/mL)	> 125				
N#Cc1ccc(-c2ccccc2CO[C@@H]2COc3nc([N+](=O)[O-])cn3C2)cc1	8.4 (≈ 3.16 µg/mL)	19 (≈ 7.15 µg/mL)	> 125				
N#Cc1ccc(-c2cccc(CO[C@@H]3COc4nc([N+](=O)[O-])cn4C3)c2)cc1	0.23 (≈ 0.0866 µg/mL)	4.8 (≈ 1.81 µg/mL)	> 125				
O=[N+]([O-])c1cn2c(n1)OC[C@@H](OCc1ccc(-c3ccc(OCCCO)cc3)cc1)C2	0.6 (≈ 0.255 µg/mL)	2.2 (≈ 0.936 µg/mL)	> 125				
Cc1cc(-c2ccc(CO[C@@H]3COc4nc([N+](=O)[O-])cn4C3)cc2)cc(C)c1O	0.3 (≈ 0.119 µg/mL)	1.5 (≈ 0.593 µg/mL)	> 125				
O=[N+]([O-])c1cn2c(n1)OC[C@@H](OCc1ccc(-c3ccccc3C(F)(F)F)cc1)C2	0.077 (≈ 0.0323 µg/mL)	1.6 (≈ 0.671 µg/mL)	> 125				
CC(=O)c1ccc(-c2cccc(CO[C@@H]3COc4nc([N+](=O)[O-])cn4C3)c2)cc1	0.3 (≈ 0.118 µg/mL)	1.9 (≈ 0.747 µg/mL)	> 125				
O=Cc1ccccc1-c1ccc(CO[C@@H]2COc3nc([N+](=O)[O-])cn3C2)cc1	0.08 (≈ 0.0303 µg/mL)	0.78 (≈ 0.296 µg/mL)	> 125				
O=[N+]([O-])c1cn2c(n1)OC[C@@H](OCc1ccc(-c3cccc(C(F)(F)F)c3)cc1)C2	0.067 (≈ 0.0281 µg/mL)	1.3 (≈ 0.545 µg/mL)	> 125				
O=[N+]([O-])c1cn2c(n1)OC[C@@H](OCc1cccc(-c3cccc(OCCCO)c3)c1)C2	0.58 (≈ 0.247 µg/mL)	2.5 (≈ 1.06 µg/mL)	> 125				
O=[N+]([O-])c1cn2c(n1)OC[C@@H](OCc1ccc(-c3ccc(C(F)(F)F)c(Cl)c3)cc1)C2	0.06 (≈ 0.0272 µg/mL)	0.97 (≈ 0.44 µg/mL)	> 125				
O=[N+]([O-])c1cn2c(n1)OC[C@@H](OCc1cccc(-c3ccc(O)cc3)c1)C2	0.54 (≈ 0.198 µg/mL)	5.8 (≈ 2.13 µg/mL)	> 125				
Nc1cccc(-c2ccc(CO[C@@H]3COc4nc([N+](=O)[O-])cn4C3)cc2)c1	0.12 (≈ 0.044 µg/mL)	1.4 (≈ 0.513 µg/mL)	> 125				
COc1cccc(-c2ccc(CO[C@@H]3COc4nc([N+](=O)[O-])cn4C3)cc2)c1	0.27 (≈ 0.103 µg/mL)	1.9 (≈ 0.725 µg/mL)	> 125				
O=[N+]([O-])c1cn2c(n1)OC[C@@H](OCc1cccc(-c3ccccc3)c1)C2	0.095 (≈ 0.0334 µg/mL)	2.1 (≈ 0.738 µg/mL)	> 125				
CSc1ccc(-c2ccccc2CO[C@@H]2COc3nc([N+](=O)[O-])cn3C2)cc1	1.3 (≈ 0.517 µg/mL)	3.4 (≈ 1.35 µg/mL)	> 125				
O=[N+]([O-])c1cn2c(n1)OC[C@@H](OCc1ccc(-c3ccc(Cl)c(O)c3)cc1)C2	0.2 (≈ 0.0804 µg/mL)	2.1 (≈ 0.844 µg/mL)	> 125				
CSc1ccccc1-c1ccc(CO[C@@H]2COc3nc([N+](=O)[O-])cn3C2)cc1	0.087 (≈ 0.0346 µg/mL)	1.4 (≈ 0.556 µg/mL)	> 125				
CN(C)CCOc1cccc(-c2ccc(CO[C@@H]3COc4nc([N+](=O)[O-])cn4C3)cc2)c1	1.5 (≈ 0.658 µg/mL)	18 (≈ 7.89 µg/mL)	> 125				
O=[N+]([O-])c1cn2c(n1)OC[C@@H](OCc1ccc(-c3cccc(OCCCO)c3)cc1)C2	0.18 (≈ 0.0766 µg/mL)	3.2 (≈ 1.36 µg/mL)	> 125				
CSc1cccc(-c2ccccc2CO[C@@H]2COc3nc([N+](=O)[O-])cn3C2)c1	0.81 (≈ 0.322 µg/mL)	3.2 (≈ 1.27 µg/mL)	> 125				
O=[N+]([O-])c1cn2c(n1)OC[C@@H](OCc1ccc(-c3cccc(OCCO)c3)cc1)C2	0.46 (≈ 0.189 µg/mL)	5.4 (≈ 2.22 µg/mL)	> 125				
O=[N+]([O-])c1cn2c(n1)OC[C@@H](OCc1cccc(-c3ccc(F)cc3)c1)C2	0.077 (≈ 0.0284 µg/mL)	3.8 (≈ 1.4 µg/mL)	> 125				
